Assay outcomes (PubChem)
This is a sample that favours compounds with a hit; in the whole collection about 2.1% have one here.
Runt-SMMHC FRET: blocks binding of human RUNX1 Runt domain to CBFb-SMMHC; Cerulean-Runt/Venus-CBFb-SMMHC FRET ratio 530/480, 1 h; inhibition, % at 20 µM; 220,000 tested, 0.74% active;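 active = mean inhibition across duplicate retests at 20 µM reaching about 50%, limit read from the data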;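 note: inhibitors lower the FRET ratio by blocking Runt binding to CBFb-SMMHC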
Hck-Nef inh: inhibitors of human Hck kinase activated by Nef | Recombinant Hck-YEEI plus Nef, Z-Lyte FRET kinase assay | inhibition, % at 20 µM | 220,000 tested, 0.68% active | AID 463187;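 active = Hck-Nef kinase inhibition above about 50%, limit read from the data; inactive = inhibition below that limit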
p97 ATPase inh: inhibitors of human p97 ATPase. recombinant p97 ATPase, Kinase-Glo ATP luminescence, 3 h. inhibition, % at 8 µM. 220,000 tested, 0.42% active; in the data active = inhibition above about 15%
Target sequence (P55072 whole entry, looked up): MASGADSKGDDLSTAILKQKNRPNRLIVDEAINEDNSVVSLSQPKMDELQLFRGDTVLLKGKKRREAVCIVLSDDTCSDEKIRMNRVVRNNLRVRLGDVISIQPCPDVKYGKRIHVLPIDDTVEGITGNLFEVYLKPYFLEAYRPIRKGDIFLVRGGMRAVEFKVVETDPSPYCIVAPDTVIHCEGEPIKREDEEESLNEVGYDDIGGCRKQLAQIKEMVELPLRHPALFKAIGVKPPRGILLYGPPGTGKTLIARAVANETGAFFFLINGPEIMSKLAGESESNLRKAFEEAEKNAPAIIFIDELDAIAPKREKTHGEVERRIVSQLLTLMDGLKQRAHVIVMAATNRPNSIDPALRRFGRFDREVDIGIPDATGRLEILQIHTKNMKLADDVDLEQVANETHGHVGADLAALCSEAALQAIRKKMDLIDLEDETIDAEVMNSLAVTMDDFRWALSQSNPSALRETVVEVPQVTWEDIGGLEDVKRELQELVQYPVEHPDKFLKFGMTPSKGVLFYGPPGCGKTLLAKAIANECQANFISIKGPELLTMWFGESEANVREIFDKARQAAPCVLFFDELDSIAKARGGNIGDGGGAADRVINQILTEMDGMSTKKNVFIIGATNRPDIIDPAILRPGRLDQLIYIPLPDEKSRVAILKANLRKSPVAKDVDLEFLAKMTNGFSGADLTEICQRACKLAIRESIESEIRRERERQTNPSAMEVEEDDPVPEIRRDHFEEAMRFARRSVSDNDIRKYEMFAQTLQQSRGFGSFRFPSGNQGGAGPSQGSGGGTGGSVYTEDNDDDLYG
RanGTP-Imp inh: inhibitors of RanGTP-importin-beta interaction, primary screen, biochemical, FRET, CFP-Ran, YFP-importin-beta, homogeneous | cell-free CFP-Ran/YFP-importin-beta FRET ratio | 300,000 tested, 1.1% active | inhibition, % (no concentration beside the values);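 active = more than half of the replicate wells show a fall in the fluorescence ratio signal beyond about 16%, limit read from the data, passing the limit was not always enough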
Runt-CBFb FRET: blocks binding of human RUNX1 Runt domain to CBFb; Q01196+Q13951; Cerulean-Runt/Venus-CBFb FRET ratio 530/480, 1 h; inhibition, % at 20 µM; 220,000 tested, 0.46% active;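 active = inhibition over about 50% at 20 µM in the single-dose screen, limit read from the data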
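test system = Cerulean-Runt domain fusion protein, energy donor | probe or stimulus = Venus-CBFb binding partner, 100 nM | incubation = two 1 h room-temperature incubations shielded from light | detection = fluorescence energy transfer, 422 nm excitation, 530/480 nm emission | measure = loss of energy transfer signal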
TbHK1 inh: blocks Trypanosoma brucei hexokinase 1 activity | 220,000 tested, 0.11% active | recombinant TbHK1, G6PDH-coupled NADH A340 | inhibition, % at 10 µM;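 active = inhibition of 50% or more in the single-dose primary screen; inactive = inhibition below 50%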
YIC FRET counter: counter-screen: alters YIC FRET probe signal; 1,000 tested, 40% active; Purified YIC probe, intramolecular FRET ratio YFP/CFP; IC50, µM; shares compounds with RanGTP-Imp inh;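 active = fitted half-maximal inhibitory concentration no more than tenfold above the top dose tested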
Large screens that a line does not name were inactive (follow-up assays come after a bar, where shown).

Cc1sc(NC(=O)c2oc3ccccc3c2C)c(C#N)c1C	RanGTP-Imp inh 25 | YIC FRET counter inactive
CC1CCCN(C(=O)C2CCN(S(=O)(=O)c3cccc4nsnc34)CC2)C1 (configuration not stated)	none (no result: Runt-SMMHC FRET, Hck-Nef inh, p97 ATPase inh, Runt-CBFb FRET, TbHK1 inh)
COc1ccccc1OCC(=O)OC/C(O)=C(\C#N)c1nc2ccccc2[nH]1	none
CCOc1ccc(C(C(=O)NC2CCCCC2)N(C(=O)c2csnn2)C2CC2)cc1 (configuration not stated)	none (no result: Runt-SMMHC FRET, Hck-Nef inh, p97 ATPase inh, Runt-CBFb FRET, TbHK1 inh)
Cc1ccc(-c2c(C#N)c(N)nc3c2CCCC3)s1	RanGTP-Imp inh 22 | YIC FRET counter 27
O=C(COC(=O)c1cccnc1Nc1ccccc1F)NCCN1C(=O)CSC1=O	RanGTP-Imp inh 27 | YIC FRET counter inactive
O=C(C[n+]1ccc2ccccc2c1)c1cccc2ccccc12	none
OCCNc1nc(-c2ccccc2)nc2ccccc12	RanGTP-Imp inh 17 | YIC FRET counter inactive
Cc1ccccc1-n1c(=O)cc(N2CC(C)OC(C)C2)[nH]c1=O (configuration not stated)	RanGTP-Imp inh 63 | YIC FRET counter inactive
CCC(=O)Nc1cccc(NC(=S)NC(=O)c2cccs2)c1	RanGTP-Imp inh 25 | YIC FRET counter inactive
O=C(NCCc1nnc2ccc(N3CCCCCC3)nn12)c1ccccc1F	none (no result: Runt-SMMHC FRET, Hck-Nef inh, p97 ATPase inh, Runt-CBFb FRET, TbHK1 inh)
CCN(CC)S(=O)(=O)c1ccc(OC)c(NC(=O)C2CC(=O)N(c3ccc(C)cc3)C2)c1 (configuration not stated)	RanGTP-Imp inh 29 | YIC FRET counter inactive
C=CCn1c(NC(=O)c2ccco2)c(S(=O)(=O)c2ccccc2)c2nc3ccccc3nc21	none (no result: Hck-Nef inh, p97 ATPase inh, RanGTP-Imp inh, TbHK1 inh)
Cc1ccccc1OCC(=O)Nc1ccc(N2CCN(C(=O)c3ccco3)CC2)cc1	none (no result: Runt-SMMHC FRET, Hck-Nef inh, p97 ATPase inh, Runt-CBFb FRET, TbHK1 inh)
OCCNc1c2ccccc2nc2ccccc12	Runt-SMMHC FRET 116, RanGTP-Imp inh 40, Runt-CBFb FRET 109 | YIC FRET counter 4.9
C[C@@H]1CCCCO[C@@H](CN(C)C(=O)CCC(F)(F)F)[C@@H](C)CN([C@@H](C)CO)C(=O)c2cc(NC(=O)CCC(F)(F)F)ccc2O1	none (no result: Runt-SMMHC FRET, Hck-Nef inh, p97 ATPase inh, RanGTP-Imp inh, Runt-CBFb FRET, TbHK1 inh) | YIC FRET counter inactive
Cc1ccc(Nc2nc(N)[nH]c(=O)c2N=O)cc1	RanGTP-Imp inh 29 | YIC FRET counter 19
NC(=S)N=Nc1c(O)n(CC(=O)Nc2ccccc2)c2ccccc12	none (no result: Runt-SMMHC FRET, Hck-Nef inh, p97 ATPase inh, Runt-CBFb FRET, TbHK1 inh)
CCOC(=O)c1ccc(NC(=O)CSc2nnc(C3CCCCC3)n2C)cc1	RanGTP-Imp inh 16 | YIC FRET counter inactive
CCOC(=O)CSc1nnc2n1C(C)(C)Cc1ccccc1-2	RanGTP-Imp inh inconclusive
Cc1[nH]nc2c1C(c1ccccc1)C1=C(CC(C)(C)CC1=O)N2 (configuration not stated)	none
N#Cc1c(N)nc2c(c1-c1ccc(F)cc1)CCC2	RanGTP-Imp inh 21 | YIC FRET counter 9.9
CCc1ccc(C2C3=C(CC(C)(C)CC3=O)Nc3c2c(=O)[nH]c2nc(C)nn32)cc1 (configuration not stated)	RanGTP-Imp inh 40, Runt-CBFb FRET 62 (no result: Runt-SMMHC FRET) | YIC FRET counter 7.1
O=C(Nc1ccc(Cc2ccncc2)cc1)c1cccc([N+](=O)[O-])c1	none
CCc1nc(N)c(C#N)c(-c2ccc(F)cc2)c1C	RanGTP-Imp inh 23 | YIC FRET counter inactive
COc1cc(NC(=O)c2cc(-c3cccs3)on2)cc(OC)c1OC	RanGTP-Imp inh 28 | YIC FRET counter inactive
Cc1noc(C)c1NC(=O)Nc1ccc2c(c1)C(=O)N([C@H](C)CO)C[C@@H](C)[C@@H](CN(C)C(=O)Nc1c(C)noc1C)OCCCC[C@@H](C)O2	none (no result: Runt-SMMHC FRET, Hck-Nef inh, p97 ATPase inh, RanGTP-Imp inh, Runt-CBFb FRET, TbHK1 inh) | YIC FRET counter inactive
Cc1c(/C=N\NC(=O)C2COc3ccccc3O2)c2ccccc2n1C (configuration not stated)	RanGTP-Imp inh 23 | YIC FRET counter inactive
CNC(=O)c1c(C)[nH]c(=S)c(C#N)c1-c1ccco1	RanGTP-Imp inh 31 | YIC FRET counter inactive
Cc1[nH]nc2c1C(C1CC=CCC1)C(C#N)=C(N)O2 (configuration not stated)	none (no result: RanGTP-Imp inh)
Cc1nc(N)sc1-c1csc(NCc2ccccc2)n1	none
Cn1cnnc1SCC(=O)c1cc2ccccc2oc1=O	RanGTP-Imp inh 18 | YIC FRET counter inactive
O=C(O)C1C2CCC(O2)C1C(=O)Nc1ccc(OC(F)F)cc1 (configuration not stated)	none (no result: Runt-SMMHC FRET, Hck-Nef inh, p97 ATPase inh, Runt-CBFb FRET, TbHK1 inh)
CC1(C)CCC[C@]2(C)[C@H]3CC(=O)O[C@]3(C)CC[C@@H]12	RanGTP-Imp inh 21 (no result: Runt-SMMHC FRET, Hck-Nef inh, p97 ATPase inh, Runt-CBFb FRET, TbHK1 inh) | YIC FRET counter inactive
CCOC(=O)c1c(NC(=O)c2cccc(N3C(=O)CCC3=O)c2)sc2c1CCN(CC)C2	RanGTP-Imp inh 21 (no result: Runt-SMMHC FRET, Hck-Nef inh, p97 ATPase inh, Runt-CBFb FRET, TbHK1 inh) | YIC FRET counter inactive
CCC(C)NC(=O)NC1C(NC(=O)NC(C)CC)N(C)C(=O)N1C (configuration not stated)	none
O=C(C1CCCCC1)N1CC(=O)N2CCc3ccccc3C2C1 (configuration not stated)	RanGTP-Imp inh 21 | YIC FRET counter inactive
